APP 5'UTR act: activators of APP 5'UTR luciferase reporter, primary screen, SH-SY5Y cells. SH-SY5Y APP 5'UTR luciferase reporter, luminescence; zero percent = DMSO vehicle wells. AID 1276, 2008. activation, % at 2 µM. hit rate 1% among 190,000;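 active means activation above a set limit, based on mean plus 3 SD of controls, cut at about 140% in these data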
STAT1 act: STAT1 signaling activators, primary screen, cell-based, HTS, luciferase reporter; NIH 3T3 STAT1-luciferase reporter, IFN-gamma, luminescence; 100% = IFN-gamma alone, no compound; activation (% of control), % at 5.5 µM; hit rate 2.6% among 200,000; AID 932, 2007;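 active means activation above the screen-wide mean activation plus 3 SD, cut at about 130% in these data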;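 further: raw ratio to IFN-gamma control signal so 100% means no change and 0% no light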
FLuc stim CS: FLuc activators, initial screening, artefact control for FLuc-dependent activation tests, biochemical, ATPlite luminescence; 200,000 tested, under 10 active; ATPlite luciferase biochemical, 10 min; 0 = ATP-free wells, 1 = DMSO control; AID 1027, 2008; activation factor at 10 µM;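 active means luciferase activation factor, scaled between plate controls, of at least 2 with compound at 10 µM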
Target sequence (P08659 whole entry, looked up): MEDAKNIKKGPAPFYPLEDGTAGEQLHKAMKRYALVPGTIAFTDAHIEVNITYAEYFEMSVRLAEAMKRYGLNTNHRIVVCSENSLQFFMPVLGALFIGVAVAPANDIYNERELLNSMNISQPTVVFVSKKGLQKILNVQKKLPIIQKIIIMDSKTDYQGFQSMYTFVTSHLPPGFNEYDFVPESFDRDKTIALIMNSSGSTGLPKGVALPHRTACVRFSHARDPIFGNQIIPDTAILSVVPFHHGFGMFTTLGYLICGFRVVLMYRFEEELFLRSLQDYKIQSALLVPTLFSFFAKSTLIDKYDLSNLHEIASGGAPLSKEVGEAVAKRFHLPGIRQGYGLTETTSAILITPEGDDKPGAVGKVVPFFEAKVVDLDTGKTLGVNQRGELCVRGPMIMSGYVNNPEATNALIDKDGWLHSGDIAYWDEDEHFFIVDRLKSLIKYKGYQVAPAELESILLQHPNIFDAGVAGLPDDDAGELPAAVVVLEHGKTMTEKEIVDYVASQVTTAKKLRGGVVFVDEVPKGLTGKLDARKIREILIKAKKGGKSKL
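System: Luciferase/luciferin detection reagent, cell-free biochemical luciferase assay | Medium: PBS buffer for ATP | Dosing: Test compounds dosed from 2 mM stocks in 100% DMSO | Timing: 10 min at ambient temperature | Signal: Luminescence measurement of luciferase light output | Evaluation: Luciferase activation, seen as luminescence increase over controls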
NF-kB neuron act: activators of NF-kB expression in neurons, primary screen, cell-based, HTS; human neuronal cells, NF-kB reporter expression; stronger effect = higher value; fold change at 12.5 µM; hit rate 1.6% among 190,000; in the data active means fold change above about 3.3
FLuc inhib CS: firefly luciferase enzyme inhibitors, primary screen, artefact control for luciferase-based inhibitor screens, biochemical, luminescence, ATPLite. Luciferin 4-monooxygenase (Photinus pyralis), P08659. hit rate 1.5% among 200,000. inhibition, % at 10 µM. 10 min. AID 1006, 2008;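 active means inhibition above about 50% when tested at 10 µM, limit read from the data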
Starred values were filed as active, the others as inactive; x = no result shown. Hits are enriched below; roughly 4.1% of the tested compounds scored in any of these assays.

SMILES	APP 5'UTR act	STAT1 act	FLuc stim CS	NF-kB neuron act	FLuc inhib CS
O=C(NCCC1=CCCCC1)NC12CC3CC(CC(C3)C1)C2	173.3*	143.8*	1	1.43	3.9
Cc1nn(Cc2cccc(C(=O)N3CCCC(C)C3)c2)c(C)c1[N+](=O)[O-] (stereo not drawn)	2.1	102.3	1	1.06	-4.8
COc1ccc(-c2cc3nc(C)cc(NCCO)n3n2)cc1	-3.2	105.3	0.8	1.87	23.2
Cn1c(N=NC(=O)c2ccccc2)c(O)c2ccccc21	134.7	142.9*	0.1	2.84	86.3*
O=C(N/N=C/c1cccc(F)c1)c1cc(-c2ccco2)nc2ccccc12	15.8	100.9	0.6	1.28	42.3
COC(=O)c1cnn(-c2nc(OC)cc(OC)n2)c1C	4.0	97.2	1.1	1.27	-5.2
Cc1cc2c(C)nc(-c3ccccc3)nc2o1	29.5	130.0*	0.9	1.85	11.6
COc1cc(/C(C)=N/Nc2ccc(C(=O)O)cc2)cc(OC)c1OC	65.5	95.9	1	1.23	-3.9
O=C(Nc1ccc(Cl)cn1)c1cccc(F)c1	54.5	146.1*	0.9	3.56*	9.3
O=C(COc1ccccc1)Nc1nc2ccccc2[nH]1	55.7	128.8*	0.5	2.57	47.9
Cc1ccc(S(=O)(=O)Nc2ccc(-c3nc4cc(NS(=O)(=O)c5ccc(C)cc5)ccc4o3)cc2)cc1	-1.4	105.5	1	0.67	-3.7
COc1ccc(C2N(Cc3ccccc3)CCN2Cc2ccccc2)cc1[N+](=O)[O-]	10.6	94.1	1.1	1.15	-8.0
COc1ccc2nc(NNC(=O)c3cc(=O)c4ccccc4o3)sc2c1	34.1	112.2	0.3	0.87	69.0*
O=C(Nc1nnc(SCC(=O)N2CCOCC2)s1)c1ccccc1	14.1	114.8	0.1	1.58	91.8*
O=C(COC(=O)c1n[nH]c2ccccc12)NC(=O)NC1CCCC1	-9.6	100.6	1.1	0.99	-6.0
Cc1ccc(OC(=O)C2c3ccccc3Oc3ccccc32)cc1C	21.0	107.5	1	4.62*	-0.9
COC(=O)c1ccc(NC(=O)Cc2ccc(C)cc2)cc1	21.0	100.8	1	1.24	-4.8
Cc1nnc(SCC(=O)Nc2nsc(-c3ccc(C(C)(C)C)cc3)n2)s1	146.8*	141.1*	0.9	8.57*	11.2
C/C(=N\NC(=O)OC(C)(C)C)c1ccccc1Br	20.1	131.5*	1	2.12	2.6
CCN(CC)CCCN1C(=O)C(=O)/C(=C(/O)c2cnn(-c3ccccc3)c2C)C1c1ccncc1 (stereo not drawn)	-36.1	97.3	x	x	x
COc1ccc(/C=N/c2c(-c3ccco3)nc3ccccn23)cc1OC	-13.8	117.3	0.2	0.89	79.6*
O=c1c2c(nc3cc(-c4ccccc4)[nH]n13)CCS2	113.1	115.7	0.4	7.74*	60.3*
CCCn1nnc(NC(=O)c2ccc(OC)cc2)n1	-1.1	125.6	0.9	1.7	13.1
COC(=O)c1ccc(NC(=O)Nc2ccc3c(c2)nc(C)n3C)cc1	16.6	117.3	1	1.07	0.6
CC(C)c1onc(C(=O)NC(C)c2ccccc2)c1[N+](=O)[O-] (stereo not drawn)	3.0	93.8	1	0.85	4.9
SMILES	APP 5'UTR act	STAT1 act	FLuc stim CS	NF-kB neuron act	FLuc inhib CS
O=C(N/C=C/c1ccccc1)Nc1ccc(Cl)cc1	57.8	141.0*	0.9	1.34	6.0
COc1cc(/C=N/NC(=O)c2csc3c2CCCC3)cc(OC)c1O	9.5	103.4	1.1	0.8	-5.1
C/C(=N\NC(=O)c1ccc(Cl)cc1)c1cccc(NC(=O)c2cccnc2)c1	-7.3	103.1	0.4	1.05	63.2*
O=C(/C=C/NNC(=O)c1ccccc1)c1ccc([N+](=O)[O-])cc1	7.1	105.5	0.9	1.07	8.3
COC(=O)/C=C/c1oc2ccccc2c1C	3.0	111.1	1	1.31	-1.0
c1coc(CNc2c3c(nc4ncnn24)CCCC3)c1	12.2	97.1	1.1	0.9	-7.4
N/C(=N\OC(=O)Cc1cccs1)c1ccccc1	23.6	137.4*	0.8	2.3	23.6
CCOc1cnc(-c2ccc(Cl)cc2)o1	14.4	139.6*	0.9	1.21	11.1
Cc1ccc(CN2CCN(CCC(C)C)C(CCO)C2)s1 (stereo not drawn)	0.7	98.2	1	1.31	-1.8
